ChEMBL document CHEMBL4251543, “Identification of potent tricyclic prodrug S1P1 receptor modulators” (Medchemcomm, 2017)

How the values were obtained:
[1] = Half life in rat; type: ADME, organism-based; details: in vivo
[2] = Half life in Lewis rat at 2 mg/kg, po after 72 hrs; type: ADME, organism-based; details: in vivo
[3] = Prodrug conversion in Lewis rat blood assessed as parent compound levels at 2 mg/kg, po after 48 hrs; type: ADME, organism-based; details: in vivo, read-out: Drug metabolism
[4] = Prodrug conversion in Lewis rat blood assessed as formation phosphate metabolite at 2 mg/kg, po after 24 hrs; type: ADME, organism-based; details: in vivo
Rattus norvegicus [5] = assay: Immunosuppressive activity in Lewis rat assessed as reduction in blood lymphocytes count at 2 mg/kg, po after 24 hrs relative to control; type: functional; design: scale not given: the % may be the effect or the level left
Outline: (§1)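 Oral dosing in Lewis rats, with PEG300 as vehicle, given as solution or suspension adjusted for free test article if salt forms are used. Blood sampled at several time points. Lymphocytes counted on a hematology analyzer. Result is the reduction in circulating lymphocyte percentage versus the vehicle group at each time, averaged per group (n = 2).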

Mus musculus = organism: Mus musculus; assay: Pulmonary toxicity in mouse assessed as increase in BAL protein levels at 20 times ED50 relative to control; type: organism-based; details: in vivo
[6] = Prodrug conversion in Lewis rat blood assessed as formation phosphate metabolite at 2 mg/kg, po after 4 hrs; type: ADME, organism-based; details: in vivo
Rattus norvegicus [7] = assay: Immunosuppressive activity in Lewis rat assessed as reduction in blood lymphocytes count at 2 mg/kg, po after 48 hrs relative to control; type: functional; design: scale not given: the % may be the effect or the level left; outline: as §1
Rattus norvegicus [8] = assay: Immunosuppressive activity in po dosed Lewis rat assessed as reduction in blood lymphocytes after 24 hrs; type: functional; outline: as §1
[9] = Prodrug conversion in Lewis rat blood assessed as parent compound levels at 2 mg/kg, po after 24 hrs; type: ADME, organism-based; details: in vivo, read-out: Drug metabolism
[10] = Prodrug conversion in Lewis rat blood assessed as formation phosphate metabolite at 2 mg/kg, po after 48 hrs; type: ADME, organism-based; details: in vivo
Rattus norvegicus [11] = assay: Immunosuppressive activity in Lewis rat assessed as reduction in blood lymphocytes count at 2 mg/kg, po after 4 hrs relative to control; type: functional; design: scale not given: the % may be the effect or the level left; outline: as §1
[12] = Prodrug conversion in Lewis rat blood assessed as parent compound levels at 2 mg/kg, po after 4 hrs; type: ADME, organism-based; details: in vivo, read-out: Drug metabolism

Structure (SMILES)	half-life [1] [h]	half-life [2] [h]	concentration [3] [nM]	Drug metabolism [4] [nM]	Activity (Rattus norvegicus [5]) [%]	fold change (FC) (Mus musculus)	Drug metabolism [6] [nM]	Activity (Rattus norvegicus [7]) [%]	ED50 (Rattus norvegicus [8]) [mg/kg]	concentration [9] [nM]	Drug metabolism [10] [nM]	Activity (Rattus norvegicus [11]) [%]	concentration [12] [nM]
CCCCCC[C@@H]1CCc2cc([C@H]3CC[C@](N)(CO)C3)ccc2C1 [BMS-986104]	162	–	–	–	–	–	–	–	–	–	–	–	–
CCCCOCCOc1nc2c(s1)-c1ccc([C@H]3CC[C@](N)(CO)C3)cc1CC2	–	20	27	58	87	5	120	82	0.25	140	18	79	200
